Experiment [1] concerns Rattus norvegicus. Description: In vivo evaluation for DOPA accumulation in the hemispheres in male rats at highest test dose of 12.5 uM/Kg (sc); inactive. Format: functional, organism-based. A digest of the protocol:
(§1)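 Male Sprague-Dawley rats were pretreated with reserpine 5 mg/kg sc 18 h before dosing. DOPA and 5-HTP in limbic system, striatum and hemispheres were measured by HPLC with electrochemical detection. Dose-response curves used 4–6 dose levels (n = 4) for each region; ED50 was estimated graphically. Partial responses are given as the maximal % reduction at the highest dose tested.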

Experiment [2] deals with Rattus norvegicus. Description: In vivo evaluation for DOPA accumulation in the corpus striatum in male rats (sc). Format: functional. In short, it runs like this: as §1
Experiment [3] deals with Rattus norvegicus. Description: In vivo evaluation for 5-HTP accumulation in the hemispheres in male rats (sc). The format is functional. In short, it runs like this: as §1
Experiment [4] addresses T1, D(2) dopamine receptor (Rattus norvegicus, UniProt P61169). Description: Displacement of [3H]spiperone from dopamine receptor D2. In short, it runs like this:
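Rat striatal membranes in 50 mM potassium phosphate buffer (3 mg original tissue) incubated with 0.5 nM [3H]spiperone for 10 min at 37 °C. Nonspecific binding was defined with 10 μM 6,7-ADTN. Ki was calculated by Cheng–Prusoff; triplicates, 3–7 experiments.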

Experiment [5] has as its system Rattus norvegicus. Description: In vivo evaluation for 5-HTP accumulation in the corpus striatum in male rats (sc). Format: functional. In short, it runs like this:
as §1

Experiment [6] concerns Rattus norvegicus. Description: In vivo evaluation for DOPA accumulation in the limbic system in male rats (sc). Format: functional. A digest of the protocol: as §1
Experiment [7] deals with T1, D(2) dopamine receptor. Description: In vitro binding affinity against dopamine receptor D2 using [3H]-Raclopride as radioligand in CHO cells (sc). Format: cell-based.
The test system of experiment [8] is Rattus norvegicus. Description: In vivo evaluation for 5-HTP accumulation in the limbic system in male rats (sc). Format: functional. A digest of the protocol:
as §1

The species entered for experiment [9] is Rattus norvegicus. Description: Compound was tested for 5-HT behavioral response in reserpine pretreated rats; +5HT syndrome. The format is functional, organism-based. A digest of the protocol: (§2)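 Male Sprague-Dawley rats (200–300 g) were given reserpine 5 mg/kg sc 18 h before testing, then the test drug sc in the neck (n = 4). Motor activity was recorded by photocells for 30 min, with gross behaviour observed throughout. 5-HT syndrome: flat body posture, extended limbs, reciprocal forepaw treading. DA response: locomotion and stereotypies.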

Experiment [10] is filed under the species Rattus norvegicus. Description: Compound was tested for 5HT, Dopamine agonist mediated response in reserpine pretreated rats; mix DA, 5-HT syndrome. The format is functional, organism-based. A digest of the protocol: as §2
The test system of experiment [11] is Rattus norvegicus. Description: Maximal reduction in percent (Partial response) of DOPA accumulation rat lhemispheres at highest test dose of 2.0 uM/Kg (sc). The format is functional. In short, it runs like this: as §1
The test system of experiment [12] is Rattus norvegicus. Description: Maximal reduction in percent (Partial response) of DOPA accumulation rat hemispheres at highest test dose of 4.0 uM/kg (sc). Format: functional. A digest of the protocol:
as §1

Experiment [13] concerns Rattus norvegicus. Description: Maximal reduction in percent (Partial response) of DOPA accumulation rat limbic system at highest test dose of […] (sc). Format: functional.
In experiment [14] the test system is Rattus norvegicus. Description: In vivo evaluation for DOPA accumulation in the hemispheres in male rats at highest dose tested; inactive. The format is functional, organism-based. In short, it runs like this:
as §1

Experiment [15] has as its system Rattus norvegicus. Description: In vivo evaluation for DOPA accumulation in the hemispheres in male rats (sc). Format: functional. In short, it runs like this: as §1
The species entered for experiment [16] is Rattus norvegicus. Description: Compound was tested for 5HT, Dopamine agonist mediated response in reserpine pretreated rats; no change. Format: functional, organism-based. A digest of the protocol:
as §2

Calls of active or inactive are those of the source. The rule behind the calls is not given here.

T1 sequence (P61169 whole entry): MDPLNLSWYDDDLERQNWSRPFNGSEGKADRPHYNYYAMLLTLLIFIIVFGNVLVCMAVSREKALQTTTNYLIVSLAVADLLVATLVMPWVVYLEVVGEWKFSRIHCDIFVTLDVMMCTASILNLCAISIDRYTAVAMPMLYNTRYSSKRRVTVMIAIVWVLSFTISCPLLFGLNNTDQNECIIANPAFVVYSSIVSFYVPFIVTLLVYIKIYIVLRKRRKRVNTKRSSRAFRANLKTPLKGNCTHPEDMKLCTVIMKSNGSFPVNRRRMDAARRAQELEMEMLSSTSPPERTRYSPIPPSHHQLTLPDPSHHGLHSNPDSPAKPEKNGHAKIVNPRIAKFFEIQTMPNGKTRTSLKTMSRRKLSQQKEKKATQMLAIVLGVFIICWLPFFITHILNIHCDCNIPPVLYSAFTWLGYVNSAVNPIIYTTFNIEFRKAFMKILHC

As usually defined, the ED50 is the midpoint of the dose-response relation. By Ki is commonly meant the equilibrium dissociation constant of an inhibitor or competing ligand from its target. In the case of `CCCN(CCC)C1CCc2ccc3[nH]cc(C=O)c3c2C1` (racemic), in the experiment with Rattus norvegicus [1], the ED50 result was “inactive”. Besides, the ED50 with Rattus norvegicus [2] was 1.8 µmol/kg; with Rattus norvegicus [3], 0.067 µmol/kg; in the experiment on Rattus norvegicus [5], 0.054 µmol/kg; in the experiment with Rattus norvegicus [6], 0.47 µmol/kg; in the experiment on Rattus norvegicus [8] it was 0.06 µmol/kg. Besides, the values for the Ki on D(2) dopamine receptor [4] and at D(2) dopamine receptor [7] were 120 nM and 40 nM, respectively. Also, the Behavioral response entry in the experiment filed under Rattus norvegicus [9] is “Active”.

`CN(C)[C@@H]1CCc2ccc3[nH]ccc3c2C1`: the ED50 in the experiment with Rattus norvegicus [2] was determined as 0.4 µmol/kg; in the experiment with Rattus norvegicus [3], 0.4 µmol/kg; in the experiment on Rattus norvegicus [5], 0.1 µmol/kg; in the experiment on Rattus norvegicus [6], 0.3 µmol/kg; in the experiment on Rattus norvegicus [8], 0.4 µmol/kg. Moreover, the Behavioral response result in the experiment listed under Rattus norvegicus [10] was “Active”. In the experiment on Rattus norvegicus [11], this molecule returned a Reduction of 30%.

Turning to `CN(C)C1CCc2ccc3[nH]ccc3c2C1` (racemic), the ED50 with Rattus norvegicus [2] was determined as 0.4 µmol/kg; in the experiment with Rattus norvegicus [3] it was 0.4 µmol/kg; with Rattus norvegicus [5], 0.3 µmol/kg; in the experiment with Rattus norvegicus [6] it was 0.3 µmol/kg; in the experiment with Rattus norvegicus [8] it was 0.3 µmol/kg. In addition, in the experiment with Rattus norvegicus [12], the Reduction was found to be 34%. For the same molecule, in the experiment filed under Rattus norvegicus [9], the Behavioral response result was “Active”.

Take `CCCN(CCC)[C@@H]1CCc2ccc3[nH]ccc3c2C1`: the ED50 with Rattus norvegicus [2] is 0.16 µmol/kg; in the experiment with Rattus norvegicus [3], 0.41 µmol/kg; with Rattus norvegicus [5] it was 0.25 µmol/kg; in the experiment on Rattus norvegicus [8] it was 0.2 µmol/kg. At D(2) dopamine receptor [4], this molecule displayed a Ki of 100 nM. Moreover, the Behavioral response result in the experiment listed under Rattus norvegicus [10] was “Active”. In addition, in the experiment on Rattus norvegicus [13], the Reduction amounted to 37%. For the same molecule, in the experiment on Rattus norvegicus [14], the ED50 result is “inactive”.

As for `CN(C)[C@H]1CCc2ccc3[nH]ccc3c2C1`, the 50% effective dose (ED50) in the experiment with Rattus norvegicus [2] came out at 8 µmol/kg; in the experiment on Rattus norvegicus [3] it was 2.7 µmol/kg; with Rattus norvegicus [15], 13 µmol/kg; with Rattus norvegicus [5] it was 3.9 µmol/kg; in the experiment on Rattus norvegicus [6], 4.2 µmol/kg; in the experiment with Rattus norvegicus [8], 3.9 µmol/kg. Besides, the Behavioral response entry in the experiment filed under Rattus norvegicus [16] was “inactive”.

Source of the values: ChEMBL document CHEMBL1126740, “(S)- and (R)-8-(di-n-propylamino)-6,7,8,9-tetrahydro-3H-benz[e]indole-1-carbaldehyde: a new class of orally active 5-HT1A-receptor agonists” (J Med Chem, 1993).
